IEC-6 tox – IEC-6 cytotoxicity, counter-screen for KLF5 inhibitors. luminescence viability. inhibition, % at 5 µM. 290,000 compounds, 0.78% hits. AID 1825;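 also: 0% = plate median of test compound wells and 100% = cytotoxic reference compound wells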
APP 5UTR inh – APP translation inhibition. AID 1285. inhibition, % at 2 µM. SH-SY5Y APP 5'UTR-luciferase reporter, luminescence. 190,000 compounds, 0.82% hits;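 active = inhibition above a set limit, derived from the sample mean plus 3 SD, cut at about 45% in these data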
bCat nuc transl – beta-catenin nuclear translocation modulation; HeLa beta-catenin nuclear translocation, immunofluorescence imaging; nuclear translocation activity, % at 5 µM; 190,000 compounds, 0.3% hits;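 active = nuclear translocation activity above 50% at 5 µM, with a well cell count of 50 or more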;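 also: per-cell ratio of nuclear to cytoplasmic median beta-catenin stain intensity; plate controls were DMSO negative control for no effect and GSK-3 inhibitor IX positive control for full effect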
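Test system: human HeLa cells, endogenous beta-catenin. Times: 24 h compound exposure, 37°C. Measured by: beta-catenin immunofluorescence imaging with DAPI.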
Ba/F3 V617F tox – reduce viability of Ba/F3 cells dependent on JAK2V617F. 220,000 compounds, 1.1% hits. Ba/F3 EpoR-JAK2V617F viability, ATP luminescence. inhibition, % at 5.6 µM. AID 1446;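 active = inhibition above the campaign mean plus 3 SD over all tested compounds, cut at about 24% in these data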;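 also: cytokine-independent growth of Ba/F3 cells driven by EpoR plus mutant JAK2; 0% = DMSO-treated cells and 100% = JAK inhibitor I control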
MT stabilize HCS – microtubule stabilization, imaging screen. HeLa tubulin immunostaining HCS, 24 h; share of cells brighter than vehicle mean+2SD. % tubulin-high responders, % at 10 µM. 200,000 compounds, 0.83% hits. AID 2205;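 active = plate Z-score above 3 for both tubulin-high and condensed-nucleus cell shares, with cell loss under 80%, at 10 µM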;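 also: anti alpha tubulin signal scored within the nucleus-defined area of each cell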
BaF3 parental – reduces parental Ba/F3 cell viability, JAK2V617F counter-screen; CellTiter-Glo ATP luminescence; 220,000 compounds, 1.1% hits; inhibition, % at 5.6 µM;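 active = inhibition above a per-campaign cutoff, the mean inhibition of all tested compounds plus 3 SD, cut at about 27% in these data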;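 also: 0% = DMSO wells and 100% = JAK Inhibitor I control wells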
IEC-6 cytotox cf – confirmation of cytotoxic compounds in rat IEC-6 intestinal epithelial cells; shares compounds with IEC-6 tox; IEC-6 rat intestinal epithelial viability, luminescence; inhibition, % at 5 µM; 1,900 compounds, 63% hits;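 also: 0% = vehicle and 100% = reference cytotoxic drug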
Numbers without * were called inactive; . = not tested or not shown. Compounds with a hit are over-represented: about 2.2% of the library has one in this group of screens. Rule as the data show it, unless noted: active = inhibition above about 22%; inactive = the rest.

SMILES	IEC-6 tox	APP 5UTR inh	bCat nuc transl	Ba/F3 V617F tox	MT stabilize HCS	BaF3 parental	IEC-6 cytotox cf
CCOc1ccc(S(=O)(=O)N2CCC(C(=O)NCc3ccncc3)CC2)cc1	2	.	.	.	.	.	.
COC(=O)c1cn(C(=O)c2cc(Br)ccc2Cl)c2ccccc12	-6	.	.	.	.	.	.
Cc1ccc(NC(=O)CCc2c[nH]c3ccccc23)nc1	70*	.	.	.	.	.	42*
CC(=O)N(/N=C/c1ccc([N+](=O)[O-])o1)c1nc2ccccc2c(=O)n1-c1ccccc1	55*	.	2	5	.	4	8
Cc1cc2ccccn2c1C(=O)c1cc([N+](=O)[O-])cc([N+](=O)[O-])c1	3	-34	-1	-3	6	-3	.
COc1ccc(OC)c(Nc2c3c(nc4ccccc24)CCC3)c1	85*	.	.	.	.	.	58*
CCOc1ccccc1N(C)S(=O)(=O)c1ccc2c(c1)CC(C)N2C(=O)C1CC1 (centres undefined)	5	.	.	.	.	.	.
CCN(CC)c1ccc(/C=N/N=C(N)N)c(O)c1	69*	92*	77*	78*	7	75*	57*
CC(=O)c1ccc(NC(=S)Nc2cccc3ccccc23)cc1	63*	.	.	.	.	.	6
O=C(Nc1nc2ccccc2[nH]1)c1ccccc1F	43*	1	-2	50*	3	46*	57*
COC1CCN(Cc2c(C(=O)N3CCN(C4CCCCC4)CC3)nc3ccccn23)CC1	-1	.	.	.	.	.	.
O=C(Nc1ccccc1SCC1CSc2nc3ccccc3c(=O)n21)c1cccc(Cl)c1 (centres undefined)	69*	-1	10	3	1	5	42*
O=C(N/C=N/O)C(c1ccccc1)c1ncc(C(F)(F)F)cc1Cl (centres undefined)	-1	.	.	.	.	.	.
O=C(NCCCl)Nc1ccccc1OCCOc1ccccc1NC(=O)NCCCl	-1	.	.	.	.	.	.
O=C(Nc1nc2ccccc2[nH]1)c1ccc(F)cc1	6	-107	1	4	3	8	.
CCOC(=O)N1CCN(Cc2ccccc2Cl)CC1	2	-15	-1	1	3	1	.
C=CCNc1ncnc2c1ncn2C1OC(CO)C(O)C1O (centres undefined)	74*	10	4	-1	3	0	49*
CCOC(=O)/C=C1\SCC(=O)N1CC(=O)NCc1cccc(Cl)c1	1	-13	0	1	7	7	.
NC(=S)NNc1c(F)c(F)c(F)c(F)c1F	49*	18	1	30*	4	35*	-9
O=C(Nc1ccc(-n2ccc(C(F)(F)F)n2)cc1)Nc1cccc(Cl)c1	23*	.	3	54*	.	63*	48*
Cc1ccccc1NC(=S)c1ccc2ccccc2n1	3	.	.	.	.	.	.
Cc1cc2c(cc1C)C(c1ccccc1OC(C)C)CC(=O)N2 (centres undefined)	44*	.	.	.	.	.	31*
CC1(C)OC2CC3C4CC(F)C5=CC(=O)C=CC5(C)C4(F)C(O)CC3(C)C2(C(=O)CO)O1 (centres undefined)	3	.	.	.	.	.	.
CSc1nnc2c3ccccc3n(CCc3ccccc3)c2n1	46*	22	-8	-1	2	2	42*
Cc1ccc(-c2nnn3c2nc(NCCc2ccc(S(N)(=O)=O)cc2)c2ccccc23)cc1	55*	4	-6	3	3	7	4
SMILES	IEC-6 tox	APP 5UTR inh	bCat nuc transl	Ba/F3 V617F tox	MT stabilize HCS	BaF3 parental	IEC-6 cytotox cf
COc1ccc(OC)c(Nc2c3ccccc3nc3ccccc23)c1	46*	.	.	.	.	.	13
CCOc1cc2c(cc1OC)C(NC(=O)c1ccco1)CC2=O (centres undefined)	-4	.	.	.	.	.	.
Cc1cc(O)cc(C)c1NS(=O)(=O)c1ccc2ccccc2c1	6	.	.	.	.	.	.
CCOC(=O)[C@@H]1[C@H]2COc3cc(OC)ccc3[C@H]2N2C(=O)N(c3ccc(C)cc3)C(=O)[C@@]12C	-5	.	.	.	.	.	.
COc1ccc(-c2ccc(CCC(=O)O)n2-c2ccccc2OC)cc1	41*	.	.	.	.	.	-3
CCOC(=O)c1c(S(=O)(=O)NCC(=O)Nc2ccc(F)cc2)c(C)n(C)c1C	3	.	.	.	.	.	.
O=[N+]([O-])CC(c1ccc(F)cc1)c1c[nH]c2ccccc12 (centres undefined)	47*	.	.	.	.	.	29*
CN1Cc2cc(C(=O)c3cc(Cl)cc(CSc4ncccn4)c3O)cnc2NC1=O	73*	96*	67*	71*	20*	75*	66*
Cc1ccc(S(=O)(=O)N(C)CC(=O)Nc2cccnc2)cc1	1	.	.	.	.	.	.
O=C(NCc1cccnc1)c1ccc([N+](=O)[O-])cc1	-3	-2	1	1	2	6	.
CCN(CC)c1ccc(-c2nn3c(-c4ccccc4OC)nnc3s2)cc1	93*	94*	.	93*	21	87*	77*
COc1ccc(-n2c(SCC(=O)Nc3ncc(Cl)cc3Cl)nc3ccccc32)cc1	69*	-10	3	4	6	7	39*
COc1ccc(C2C(O)C(c3c[nH]c4ccccc34)=NN2C(=O)CCl)cc1 (centres undefined)	102*	.	.	.	.	.	100*
O=C(c1ccc(OC2CCN(CCO)CC2)cc1)N1CCCC1	-8	.	.	.	.	.	.
COc1ccc(-n2c(-c3ccccc3)nnc2-c2ccc(Cl)cc2)cc1	-8	-14	-3	-1	1	2	.
CC1=C(C#N)C(c2cccnc2)C2=C(N1)c1ccccc1C2=O (centres undefined)	3	-4	-2	-1	1	2	.
CC(C)C(O)(C#CCN1CCCCC1)C(C)C	-10	-20	4	-4	4	6	.
COc1cc(C(=O)N/N=C/c2sccc2C)cc(OC)c1OC	89*	92*	85*	80*	12*	84*	65*
COc1ccc(N=C2NC(=O)/C(=C\c3ccco3)S2)cc1	-2	-31	0	3	3	4	.
COc1ccc(C(=O)N/N=C\c2coc3ccccc3c2=O)cc1	-7	.	-3	-2	.	0	.
COc1cc2ncnc(NCc3ccccc3F)c2cc1OC	28*	.	.	.	.	.	33*
NC(=O)c1nc(N2CCOCC2)nc(N2CCOCC2)n1	3	-3	-2	2	3	7	.
COc1ccc(N(C(=O)c2snc(C(N)=O)c2N)C(C(=O)NC2CCCC2)c2cc(OC)ccc2OC)cc1 (centres undefined)	2	.	.	.	.	.	.
CCOc1ncccc1C(=O)N1CCN(c2cccc(C)c2C)CC1	86*	95*	186*	81*	11*	81*	54*
COc1ccc(-n2nnnc2-c2ccccc2)cc1	52*	89*	.	80*	36*	68*	50*
CNC[C@@H](CC1CCCCC1)NC[C@H](CC(C)C)NCCc1cccc(C(F)(F)F)c1	-6	.	.	.	.	.	.
O=C(CCCSc1nc(-c2ccco2)cc(C(F)(F)F)n1)Nc1ccc2c(c1)OCO2	3	-11	-1	-2	5	6	.
O=C1C=C(Nc2ccc(Cl)cc2Cl)CC(c2ccco2)C1 (centres undefined)	54*	13	2	21	11	47*	48*
COC(=O)C1CC23C=CCN4CCC5(c6ccccc6NC15C2C)C43 (centres undefined)	88*	.	.	.	.	.	59*
O=C(NCCCN1CCN(c2cccc(Cl)c2)CC1)c1cccc(N2CCCC2=O)c1	-4	-4	0	-2	2	3	.

Bioassay records as filed in PubChem BioAssay.
